Source: ChEMBL document CHEMBL1122206, “Use of adenine nucleotide derivatives to assess the potential of exo-active-site-directed reagents as species- or isozyme-specific enzyme inactivators. 5. Interactions of adenosine 5'-triphosphate derivatives with rat pyruvate kinases, Escherichia coli thymidine kinase, and yeast and rat …” (1982)

How the values were obtained:
[1] = target: T1, Hexokinase-2 (Rattus norvegicus) (UniProt P27881); test: Substrate activity against Rat hexokinase II as 1:1 Mg complex at 5.0 mM
T1 sequence (whole entry): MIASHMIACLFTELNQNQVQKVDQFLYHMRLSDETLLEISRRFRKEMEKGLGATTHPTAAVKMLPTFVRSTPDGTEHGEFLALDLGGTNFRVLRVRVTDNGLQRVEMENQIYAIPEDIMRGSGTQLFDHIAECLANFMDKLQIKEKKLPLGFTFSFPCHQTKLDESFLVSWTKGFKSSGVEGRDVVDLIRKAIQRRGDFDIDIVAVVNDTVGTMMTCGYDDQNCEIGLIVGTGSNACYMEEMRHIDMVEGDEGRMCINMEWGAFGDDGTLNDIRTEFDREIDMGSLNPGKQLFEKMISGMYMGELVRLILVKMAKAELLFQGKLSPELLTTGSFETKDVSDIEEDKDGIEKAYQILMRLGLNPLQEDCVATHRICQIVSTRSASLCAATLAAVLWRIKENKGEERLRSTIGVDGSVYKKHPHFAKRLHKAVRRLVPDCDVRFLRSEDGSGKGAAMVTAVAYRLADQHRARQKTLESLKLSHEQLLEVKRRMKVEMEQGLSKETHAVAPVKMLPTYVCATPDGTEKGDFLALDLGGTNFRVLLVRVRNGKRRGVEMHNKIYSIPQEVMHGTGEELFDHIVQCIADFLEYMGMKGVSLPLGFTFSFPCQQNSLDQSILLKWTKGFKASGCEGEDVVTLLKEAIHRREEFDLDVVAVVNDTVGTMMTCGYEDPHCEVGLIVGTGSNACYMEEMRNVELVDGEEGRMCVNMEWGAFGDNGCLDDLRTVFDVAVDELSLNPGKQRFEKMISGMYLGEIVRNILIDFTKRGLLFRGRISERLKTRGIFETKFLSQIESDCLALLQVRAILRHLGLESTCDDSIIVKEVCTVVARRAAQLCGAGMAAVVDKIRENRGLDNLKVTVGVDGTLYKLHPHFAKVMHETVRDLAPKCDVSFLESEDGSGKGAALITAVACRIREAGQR
In short: (§1)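 Hexokinase activity read at 22 °C as A340 change, coupled to glucose-6-phosphate dehydrogenase, in 0.05 M Tris-HCl pH 7.6 with 6.6 mM MgCl2, 10 mM α-D-glucose and 0.93 mM NADP. Donor was 5.0 mM MgATP derivative (1:1 Mg complex) in place of ATP. Yeast HK was isoelectric-focused. Rat HK I and III came from electrofocused liver extract, HK II from dialysed muscle extract.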

[2] = target: T2, Hexokinase-1 (Rattus norvegicus) (UniProt P05708); test: Substrate activity for rat hexokinase I as 1:1 Mg complex at 5.0 mM; in short: as §1
T2 sequence (whole entry): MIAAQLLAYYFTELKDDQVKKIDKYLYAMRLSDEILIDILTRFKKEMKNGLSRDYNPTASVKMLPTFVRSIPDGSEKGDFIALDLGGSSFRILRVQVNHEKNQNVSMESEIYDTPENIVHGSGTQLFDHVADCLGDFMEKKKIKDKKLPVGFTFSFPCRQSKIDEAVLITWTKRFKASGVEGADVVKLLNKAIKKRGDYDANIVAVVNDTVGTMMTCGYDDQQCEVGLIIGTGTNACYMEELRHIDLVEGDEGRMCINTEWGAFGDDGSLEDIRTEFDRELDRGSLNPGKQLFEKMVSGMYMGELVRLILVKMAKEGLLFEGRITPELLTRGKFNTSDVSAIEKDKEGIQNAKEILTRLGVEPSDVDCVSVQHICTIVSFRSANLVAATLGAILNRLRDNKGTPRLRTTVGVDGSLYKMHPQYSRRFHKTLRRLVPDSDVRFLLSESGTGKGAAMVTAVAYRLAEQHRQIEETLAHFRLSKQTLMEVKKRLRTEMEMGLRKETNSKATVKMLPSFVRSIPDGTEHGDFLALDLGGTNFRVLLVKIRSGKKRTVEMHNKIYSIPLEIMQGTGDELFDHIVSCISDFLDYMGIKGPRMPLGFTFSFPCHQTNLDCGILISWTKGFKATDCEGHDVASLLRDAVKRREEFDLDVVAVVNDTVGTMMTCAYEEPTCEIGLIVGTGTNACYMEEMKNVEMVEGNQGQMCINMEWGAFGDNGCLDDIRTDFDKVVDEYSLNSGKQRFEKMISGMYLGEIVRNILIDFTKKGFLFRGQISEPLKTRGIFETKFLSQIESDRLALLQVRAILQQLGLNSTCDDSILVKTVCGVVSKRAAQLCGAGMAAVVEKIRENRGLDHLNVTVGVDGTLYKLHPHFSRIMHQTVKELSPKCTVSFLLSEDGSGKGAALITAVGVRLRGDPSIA

[3] = Tested for the velocity of 2.8 mM compound relative to that of 2.8 mM MgATP in the assay
In short: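 E. coli TK substrate test. 0.5 h after adding inhibitor, the mixture was diluted to 2.8 mM derivative in thymidine assay medium without ATP and with 1.42 mM MnCl2. Incubated 15 min at 37 °C, in the linear range. [14C]TMP formed was compared with that from 2.8 mM ATP under the same conditions.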

[4] = Substrate concentration for half maximal velocity was reported for rat hexokinase I
In short: (§2)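 Coupled glucose-6-phosphate dehydrogenase/NADP assay: A340 rate at 22 °C in 0.05 M Tris-HCl pH 7.6 with 6.6 mM MgCl2, 10 mM α-D-glucose and 0.93 mM NADP, nucleotide varied. KM was taken from linear double-reciprocal plots. Rat HK I and III came from electrofocused, dialysed liver extract, HK II from dialysed muscle extract, and yeast HK was isoelectric-focused.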

[5] = Substrate concentration for half maximal velocity was reported for rat hexokinase II; in short: as §2
[6] = Substrate concentration for half maximal velocity was reported for rat hexokinase III; in short: as §2
[7] = Substrate concentration for half maximal velocity was reported for yeast hexokinase; in short: as §2
[8] = Compound was tested for substrate constants with rat hexokinase. Maximal velocity Vmax was reported
In short: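 Rat HK I and HK III came from liver extract of an adult male Sprague-Dawley rat and were separated by electrofocusing and dialysed; HK II was dialysed muscle extract. The coupled assay ran at 22 °C in 0.05 M Tris-HCl pH 7.6 with 6.6 mM MgCl2, 10 mM glucose, 0.93 mM NADP and G6P dehydrogenase, read at 340 nm. Constants came from linear double-reciprocal plots.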

[9] = target: T1, Hexokinase-2 (Rattus norvegicus); test: Time dependent inhibition of hexokinase 2 activity after 6 h, at 5 mM compound
[10] = target: T2, Hexokinase-1 (Rattus norvegicus); test: Time dependent inhibition of Hexokinase type I activity after 6 h, at 22 degrees celsius, at 5 mM compound

Nc1ncnc2c1ncn2[C@@H]1O[C@H](COP(=O)(O)OP(=O)(O)OP(=O)(O)O)[C@@H](O)[C@H]1O
Relative velocity [1]: 1 | Relative velocity [2]: 1 | Velocity [3]: 100% | Km [4]: 440 µM | Km [5]: 710 µM | Km [6]: 910 µM | Km [7]: 130 µM | Vmax [8]: 100% | inhibition [9]: 0% | inhibition [10]: 0%
